The results in this text go back to ChEMBL document CHEMBL4725347, “Discovery of a Monoiodo Aza-BODIPY Near-Infrared Photosensitizer: in vitro and in vivo Evaluation for Photodynamic Therapy” (J Med Chem, 2020).

Data set [1] is described as follows: Absorption property of the compound in chloroform assessed as hypsochromic shift by measuring maximum absorption wavelength by UV-visible spectrophotometric method. It is filed as physicochemical. Summed up:
(§1)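 Electronic absorption spectra recorded by UV-visible spectrophotometry at room temperature. Solvents were chloroform, isopropanol, acetonitrile, DMF, and PBS buffer containing 1% Cremophor EL/1,2-propanediol (10:3, v:v). Chloroform data were referenced to the non-halogenated parent dye.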

Data set [2] can be described thus: Absorption property of the compound in chloroform assessed as absorption coefficient by UV-visible spectrophotometric method. It is filed as physicochemical. Summed up: as §1
Data set [3] is described as follows: Emission property of the compound in chloroform assessed as maximum emission wavelength by fluorescence spectrophotometric method. Format: physicochemical. In short, it runs like this: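 Fluorescence spectrum recorded in chloroform by fluorescence spectrophotometer at room temperature.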
A short description of data set [4]: Induction of singlet oxygen generation in N,N-dimethylformamide assessed as relative rate of DPBF degradation to MB at 1 uM irradiated with 90 mW/cm2 halogen light. Format: functional. In short, it runs like this: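 Singlet oxygen generation measured with 1,3-diphenylisobenzofuran (DPBF) as scavenger. The decrease in DPBF absorbance at 411 nm was monitored over time during light irradiation, and the photodegradation rate was calculated.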

The nature of data set [5]: Dark toxicity in human HeLa cells assessed as reduction in cell viability after 3 hrs by MTT assay. Format: cell-based. Summed up:
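Compound was formulated with Cremophor EL/1,2-propanediol in PBS, filtered, and its concentration confirmed by UV-Vis. HeLa cells in DMEM with 10% FBS at 37 °C, 5% CO2 were seeded at 3×10^3 cells/well and adhered overnight. Cells were exposed to graded concentrations for 3 h without light, incubated 24 h, then MTT 0.5 mg/mL for 4 h; formazan dissolved in DMSO, A490 read.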

A further data set has as its system HeLa. Description: Phototoxicity against human HeLa cells assessed as reduction in cell viability preincubated for 3 hrs followed by 54 J/cm2 light irradiation and measured after 24 hrs by MTT assay. It is filed as functional, cell-based. Conditions: light or radiation study. Summed up: (§2)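 PS formulated in PBS containing Cremophor EL/1,2-propanediol (10:3, v:v) after THF removal, filtered, with concentration confirmed by UV-Vis. Cells were grown in DMEM with 10% FBS and seeded at 3×10^3 per well overnight. They were incubated with PS for 3 h, irradiated at λ > 590 nm, kept 24 h at 37 °C, then given MTT (0.5 mg/mL, 4 h) with DMSO solubilization and A490 read-out.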

A short description of data set [6]: Dark toxicity in human MCF7 cells assessed as reduction in cell viability after 3 hrs by MTT assay. It is filed as cell-based.
For another data set, the system named is MCF7. Kind of data set: Phototoxicity against human MCF7 cells assessed as reduction in cell viability preincubated for 3 hrs followed by 54 J/cm2 light irradiation and measured after 24 hrs by MTT assay. It is filed as functional, cell-based. Conditions: MCF7, light or radiation study. In short, it runs like this: as §2
Data set [7] can be described thus: Dark toxicity in human SW480 cells assessed as reduction in cell viability after 3 hrs by MTT assay. It is filed as cell-based.
The next data set concerns SW480. Kind of data set: Phototoxicity against human SW480 cells assessed as reduction in cell viability preincubated for 3 hrs followed by 54 J/cm2 light irradiation and measured after 24 hrs by MTT assay. Conditions: SW480, light or radiation study. It is filed as functional, cell-based. Summed up: as §2

For `Cc1ccc(C2=[N+]3C(=Nc4c(-c5ccccc5)cc(-c5ccc(C)cc5)n4[B-]3(F)F)C(c3ccccc3)=C2I)cc1`, the Activity in [1] was found to be 659 nm; in [2], 89600 M⁻¹ cm⁻¹; in data set [3] it was 690 nm. For the same compound, the fold change (FC) in data set [4] was 0.26. The IC50 at 3 h in data set [5], in [6] and in data set [7] was greater than 50 µM in each case. Besides, the figures for the IC50 in the data set on HeLa, in the data set with MCF7 and in the data set on SW480 were 2.6 µM, 1.2 µM and 12.4 µM, respectively.
On to `COc1ccc2c(c1)CCc1c(-c3ccccc3)c3n(c1-2)[B-](F)(F)[N+]1=C(c2ccc(C)s2)C(Br)=C(c2ccccc2)C1=N3`, for which the Activity is 714 nm in data set [1], 73700 M⁻¹ cm⁻¹ in data set [2] and 753 nm in data set [3]. Besides, the fold change (FC) in data set [4] was found to be 0.14. Further, the IC50 at 3 h in data set [5], in [6] and in [7] was greater than 50 µM in each case. Also, the figures for the IC50 with HeLa, in the data set with MCF7 and with SW480 were 22.6 µM, greater than 25 µM and greater than 25 µM, respectively.
Turning to `Cc1ccc(C2=[N+]3C(=Nc4c(-c5ccccc5)cc(-c5ccc(C)s5)n4[B-]3(F)F)C(c3ccccc3)=C2I)s1`, the Activity came out at 732 nm in data set [1], 71700 M⁻¹ cm⁻¹ in data set [2] and 766 nm in data set [3]. Further, the fold change (FC) in data set [4] was found to be 0.32. Also, the IC50 at 3 h in data set [5], in [6] and in [7] was greater than 50 µM in each case. Besides, the results for the IC50 with HeLa, in the data set with MCF7 and in the data set with SW480 were 15.6 µM, 7.7 µM and 20.6 µM, respectively.
On to `COc1ccc2c(c1)CCc1c(-c3ccccc3)c3n(c1-2)[B-](F)(F)[N+]1=C(c2ccc(C)s2)C(I)=C(c2ccccc2)C1=N3`, for which the values for the Activity in [1], in [2] and in data set [3] were 716 nm, 76900 M⁻¹ cm⁻¹ and 756 nm, respectively. Further, the fold change (FC) in data set [4] was found to be 0.42. Further, the IC50 at 3 h in [5], in [6] and in data set [7] was greater than 50 µM each time. Also, the IC50 in the data set with HeLa was 12.3 µM; in the data set on MCF7, 16.6 µM; in the data set on SW480 it was 21.4 µM.
As to `COc1ccc2c(c1)CCc1c(-c3ccccc3)c3n(c1-2)[B-](F)(F)[N+]1=C(c2cccs2)C(I)=C(c2ccccc2)C1=N3`, the figures for the Activity in data set [1], in data set [2] and in [3] were 695 nm, 81500 M⁻¹ cm⁻¹ and 740 nm, respectively. Moreover, in data set [4], the fold change (FC) worked out at 0.37. The IC50 at 3 h in [5], in data set [6] and in data set [7] was greater than 50 µM throughout. Moreover, the IC50 with HeLa is 0.46 µM; with MCF7, 0.75 µM; in the data set on SW480, 0.83 µM.
Take `Cc1ccc(C2=[N+]3C(=Nc4c(-c5ccccc5)c(I)c(-c5ccc(C)cc5)n4[B-]3(F)F)C(c3ccccc3)=C2I)cc1`: the Activity in data set [1] was 662 nm; in data set [2], 92000 M⁻¹ cm⁻¹; in data set [3], 688 nm. For the same compound, the fold change (FC) in data set [4] was 0.28. The IC50 at 3 h in [5], in data set [6] and in data set [7] was greater than 50 µM in each case. Besides, the IC50 in the data set on HeLa is 13.4 µM; in the data set with MCF7, 5.3 µM; in the data set with SW480, greater than 25 µM.
As for `Cc1ccc(C2=[N+]3C(=Nc4c(-c5ccccc5)cc(-c5ccc(C)cc5)n4[B-]3(F)F)C(c3ccccc3)=C2Br)cc1`, the Activity in [1] was 658 nm; in data set [2], 83600 M⁻¹ cm⁻¹; in data set [3] it was 685 nm. Moreover, in [4], the fold change (FC) was found to be 0.12. Also, the IC50 at 3 h in data set [5], in data set [6] and in data set [7] was greater than 50 µM throughout. In addition, the IC50 was 7.2 µM with HeLa, 2.6 µM with MCF7 and greater than 25 µM with SW480.
